Tests used:
[1] = Oral bioavailability in mouse at 5 mg/kg; assay type: ADME, organism-based; settings: in vivo
[2] = Oral bioavailability in dog at 1 mg/kg; assay type: ADME, organism-based, Canis lupus familiaris; settings: in vivo
Canis familiaris = assay: Ratio of Cmax to Cmin in dog at 1 mg/kg, po; assay type: ADME, organism-based, Canis lupus familiaris; settings: in vivo
[3] = Volume of distribution at steady state in rat at 2 mg/kg, iv; assay type: ADME, organism-based; settings: in vivo, read-out: Vdss
Method in brief: (§1)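 Multi-species pharmacokinetic study with separate iv and oral dosing arms. Steady-state volume of distribution was taken from the iv arm: 2 mg/kg in mouse and rat, 1 mg/kg in cynomolgus monkey and dog. Oral doses in the same study were 5 mg/kg in mouse and rat and 1 mg/kg in monkey and dog.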

[4] = target: Sphingosine 1-phosphate receptor 1 (Homo sapiens, UniProt P21453); assay: Agonist activity at human S1P1 receptor expressed in CHO cell membranes assessed as stimulation of [35S]GTPgamma binding incubated for 45 mins by liquid scintillation counting method
Chain of Sphingosine 1-phosphate receptor 1 (P21453 whole entry): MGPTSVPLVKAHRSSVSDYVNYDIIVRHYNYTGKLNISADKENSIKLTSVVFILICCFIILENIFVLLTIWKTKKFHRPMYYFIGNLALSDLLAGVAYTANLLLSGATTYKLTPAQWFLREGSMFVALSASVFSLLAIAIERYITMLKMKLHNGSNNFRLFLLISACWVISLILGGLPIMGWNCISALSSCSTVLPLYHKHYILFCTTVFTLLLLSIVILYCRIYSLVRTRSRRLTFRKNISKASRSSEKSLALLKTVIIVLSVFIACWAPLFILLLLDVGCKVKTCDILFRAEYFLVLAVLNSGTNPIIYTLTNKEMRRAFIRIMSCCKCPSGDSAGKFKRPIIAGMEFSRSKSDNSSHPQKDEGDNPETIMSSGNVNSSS
Method in brief: (§2)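 Membranes from S1P1/CHO cells (S1P1) or EDG3-Ga15-bla HEK293T cells (S1P3), final protein […], with 3-fold compound dilutions. Buffer: 20 mM HEPES pH 7.5, 10 mM MgCl2, 150 mM NaCl, 1 mM EGTA, 1 mM DTT, GDP, 0.1% fatty acid free BSA, saponin. [35S]GTP 0.2 nM final. Room temperature, 45 min. Filtered, washed with water, dried 60 °C. EC50 taken at 50% of each compound's Ymax.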

[5] = Volume of distribution at steady state in cynomolgus monkey at 1 mg/kg, iv; assay type: ADME, organism-based, Macaca fascicularis; settings: in vivo, read-out: Vdss; method in brief: as §1
Cytochrome P450 3A4 = Cytochrome P450 3A4 (Homo sapiens, UniProt P08684); assay: Inhibition of CYP3A4 (unknown origin); assay type: ADME
Chain of Cytochrome P450 3A4 (P08684 whole entry): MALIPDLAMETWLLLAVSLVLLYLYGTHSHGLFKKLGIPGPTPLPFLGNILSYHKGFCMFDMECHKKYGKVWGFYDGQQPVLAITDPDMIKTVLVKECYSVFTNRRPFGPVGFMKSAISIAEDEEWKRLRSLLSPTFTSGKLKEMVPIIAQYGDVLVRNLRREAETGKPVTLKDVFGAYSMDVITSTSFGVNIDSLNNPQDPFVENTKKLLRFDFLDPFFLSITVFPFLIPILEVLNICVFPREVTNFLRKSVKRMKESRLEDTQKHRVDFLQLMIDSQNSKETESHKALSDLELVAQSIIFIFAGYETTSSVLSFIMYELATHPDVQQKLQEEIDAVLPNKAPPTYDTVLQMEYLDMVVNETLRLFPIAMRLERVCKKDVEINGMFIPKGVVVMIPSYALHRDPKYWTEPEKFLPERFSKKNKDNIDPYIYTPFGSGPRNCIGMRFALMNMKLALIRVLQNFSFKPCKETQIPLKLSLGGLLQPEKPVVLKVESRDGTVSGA

[6] = Clearance in rat at 2 mg/kg, iv; assay type: ADME, organism-based; settings: in vivo
hERG (KCNH2) [7] = target: T1, hERG (KCNH2) (Homo sapiens, UniProt Q12809); assay: Inhibition of human ERG at 30 uM by patch clamp assay
T1 sequence (Q12809 whole entry): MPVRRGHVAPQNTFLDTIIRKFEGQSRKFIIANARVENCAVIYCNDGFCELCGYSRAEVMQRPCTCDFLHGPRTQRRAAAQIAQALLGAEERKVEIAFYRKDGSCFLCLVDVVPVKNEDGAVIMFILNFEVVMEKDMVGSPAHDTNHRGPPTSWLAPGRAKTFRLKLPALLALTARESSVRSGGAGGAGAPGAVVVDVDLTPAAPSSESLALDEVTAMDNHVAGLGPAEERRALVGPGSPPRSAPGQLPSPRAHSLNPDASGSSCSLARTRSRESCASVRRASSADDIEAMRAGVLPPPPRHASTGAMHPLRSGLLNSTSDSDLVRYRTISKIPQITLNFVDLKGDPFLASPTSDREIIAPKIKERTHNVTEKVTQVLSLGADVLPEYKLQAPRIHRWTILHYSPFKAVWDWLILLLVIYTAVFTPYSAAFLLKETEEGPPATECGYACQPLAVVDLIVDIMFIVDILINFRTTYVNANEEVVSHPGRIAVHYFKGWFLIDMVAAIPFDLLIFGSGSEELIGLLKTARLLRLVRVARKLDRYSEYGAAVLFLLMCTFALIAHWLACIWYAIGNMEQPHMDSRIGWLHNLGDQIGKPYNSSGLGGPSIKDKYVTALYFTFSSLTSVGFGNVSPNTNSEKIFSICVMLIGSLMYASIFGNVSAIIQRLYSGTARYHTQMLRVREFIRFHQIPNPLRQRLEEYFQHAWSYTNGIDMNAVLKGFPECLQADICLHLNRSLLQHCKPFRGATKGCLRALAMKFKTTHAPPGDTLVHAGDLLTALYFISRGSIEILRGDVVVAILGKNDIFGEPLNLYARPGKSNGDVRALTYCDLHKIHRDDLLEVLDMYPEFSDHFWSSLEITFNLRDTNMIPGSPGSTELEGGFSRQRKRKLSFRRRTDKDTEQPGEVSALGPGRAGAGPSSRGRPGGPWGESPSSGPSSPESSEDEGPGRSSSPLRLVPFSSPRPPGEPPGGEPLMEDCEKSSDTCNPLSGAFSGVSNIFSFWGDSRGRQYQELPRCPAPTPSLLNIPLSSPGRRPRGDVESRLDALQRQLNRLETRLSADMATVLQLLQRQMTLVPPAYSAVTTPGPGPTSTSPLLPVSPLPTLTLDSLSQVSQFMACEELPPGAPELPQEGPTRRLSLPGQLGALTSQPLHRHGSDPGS

[8] = Clearance in dog at 1 mg/kg, iv; assay type: ADME, organism-based, Canis lupus familiaris; settings: in vivo
Cytochrome P450 2C9 = Cytochrome P450 2C9 (Homo sapiens, UniProt P11712); assay: Inhibition of CYP2C9 (unknown origin); assay type: ADME
Chain of Cytochrome P450 2C9 (P11712 whole entry): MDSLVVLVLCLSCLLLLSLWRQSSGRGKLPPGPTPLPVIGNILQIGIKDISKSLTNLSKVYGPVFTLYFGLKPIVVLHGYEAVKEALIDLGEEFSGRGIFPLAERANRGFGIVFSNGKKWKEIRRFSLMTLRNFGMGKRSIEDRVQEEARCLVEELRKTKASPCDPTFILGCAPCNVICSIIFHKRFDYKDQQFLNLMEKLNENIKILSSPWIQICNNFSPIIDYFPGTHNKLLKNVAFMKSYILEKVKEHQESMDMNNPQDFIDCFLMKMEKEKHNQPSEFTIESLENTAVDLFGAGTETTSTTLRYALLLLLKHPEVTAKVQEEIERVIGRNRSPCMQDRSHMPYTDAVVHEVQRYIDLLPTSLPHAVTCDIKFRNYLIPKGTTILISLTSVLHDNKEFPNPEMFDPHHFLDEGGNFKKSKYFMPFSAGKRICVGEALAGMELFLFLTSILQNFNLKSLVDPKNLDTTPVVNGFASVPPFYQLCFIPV

CHO [9] = assay: Selectivity index, ratio of EC50 for agonist activity at human S1P4 receptor to EC50 for agonist activity at human S1P1 receptor expressed in CHO cell membranes; assay type: cell-based
CHO [10] = assay: Selectivity index, ratio of EC50 for agonist activity at human S1P5 receptor to EC50 for agonist activity at human S1P1 receptor expressed in CHO cell membranes; assay type: cell-based
Cytochrome P450 2C8 = target: T2, Cytochrome P450 2C8 (Homo sapiens, UniProt P10632); assay: Inhibition of CYP2C8 (unknown origin); assay type: ADME
T2 sequence (P10632 whole entry): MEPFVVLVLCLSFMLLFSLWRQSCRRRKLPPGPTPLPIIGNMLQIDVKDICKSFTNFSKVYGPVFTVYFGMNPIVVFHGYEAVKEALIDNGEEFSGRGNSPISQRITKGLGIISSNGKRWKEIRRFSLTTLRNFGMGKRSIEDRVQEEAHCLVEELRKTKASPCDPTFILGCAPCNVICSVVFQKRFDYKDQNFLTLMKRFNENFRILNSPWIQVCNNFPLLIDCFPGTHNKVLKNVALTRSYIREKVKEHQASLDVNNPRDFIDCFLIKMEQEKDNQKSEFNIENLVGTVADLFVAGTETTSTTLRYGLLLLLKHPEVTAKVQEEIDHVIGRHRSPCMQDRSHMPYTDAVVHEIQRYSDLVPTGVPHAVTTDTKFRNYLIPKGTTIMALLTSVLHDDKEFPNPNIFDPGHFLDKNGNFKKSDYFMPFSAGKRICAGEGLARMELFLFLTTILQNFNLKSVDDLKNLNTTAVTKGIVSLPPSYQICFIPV

Liver microsome [11] = assay: Stability in human liver microsomes assessed as compound remaining; assay type: ADME
[12] = Protein binding in monkey plasma; assay type: ADME, cell-free, Macaca mulatta; settings: rhesus monkey, read-out: PPB (converted)
Liver microsome [13] = assay: Stability in rat liver microsomes assessed as compound remaining; assay type: ADME
[14] = Oral bioavailability in rat at 5 mg/kg; assay type: ADME, organism-based; settings: in vivo
[15] = Selectivity index, ratio of EC50 for agonist activity at human S1P3 receptor expressed in EDG3-Ga15-bla HEK293T cell membranes to EC50 for agonist activity at human S1P1 receptor expressed in CHO cell membranes; assay type: cell-based
Method in brief: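 S1P3/S1P1 ratio of GTPγ[35S] EC50s. Membranes from EDG3-Ga15-bla HEK293T (S1P3) or S1P1/CHO cells, […], 0.2 nM final [35S]GTP. HEPES pH 7.5 buffer with MgCl2, NaCl, EGTA, DTT, GDP, BSA and saponin. 45 min at room temperature, filtration read-out. Each EC50 taken at 50% of the compound's own Ymax.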

[16] = target: Sphingosine 1-phosphate receptor 3 (Homo sapiens, UniProt Q99500); assay: Agonist activity at human S1P3 receptor expressed in EDG3-Ga15-bla HEK293T cell membranes assessed as stimulation of [35S]GTPgamma binding incubated for 45 mins by liquid scintillation counting method; parameters: species or system HEK-293T; method in brief: as §2
Chain of Sphingosine 1-phosphate receptor 3 (Q99500 whole entry): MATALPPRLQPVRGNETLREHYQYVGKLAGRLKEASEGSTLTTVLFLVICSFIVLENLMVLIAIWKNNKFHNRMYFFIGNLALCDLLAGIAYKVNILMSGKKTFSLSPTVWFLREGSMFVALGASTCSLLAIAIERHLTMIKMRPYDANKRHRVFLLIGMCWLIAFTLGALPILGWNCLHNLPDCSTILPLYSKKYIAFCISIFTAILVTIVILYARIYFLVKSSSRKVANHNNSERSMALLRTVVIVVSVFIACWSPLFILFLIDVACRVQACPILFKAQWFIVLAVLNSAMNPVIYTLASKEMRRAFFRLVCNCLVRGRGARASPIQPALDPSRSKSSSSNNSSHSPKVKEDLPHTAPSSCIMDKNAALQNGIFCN

Rattus norvegicus [17] = assay: Reduction in circulating lymphocytes in Lewis rat at 0.3 mg/kg, po after 24 hrs; assay type: functional
Method in brief: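 Healthy Lewis rats dosed orally with test article as solution or suspension in vehicle, or vehicle alone. Blood drawn at 4 h and 24 h. Circulating lymphocyte percentage measured by hematology analyzer, expressed as reduction versus the vehicle group. Group average, n = 3–4.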

[18] = Half life in rat at 2 mg/kg, iv; assay type: ADME, organism-based; settings: in vivo
Cytochrome P450 1A2 = target: T3, Cytochrome P450 1A2 (Homo sapiens, UniProt P05177); assay: Inhibition of CYP1A2 (unknown origin); assay type: ADME
T3 sequence (P05177 whole entry): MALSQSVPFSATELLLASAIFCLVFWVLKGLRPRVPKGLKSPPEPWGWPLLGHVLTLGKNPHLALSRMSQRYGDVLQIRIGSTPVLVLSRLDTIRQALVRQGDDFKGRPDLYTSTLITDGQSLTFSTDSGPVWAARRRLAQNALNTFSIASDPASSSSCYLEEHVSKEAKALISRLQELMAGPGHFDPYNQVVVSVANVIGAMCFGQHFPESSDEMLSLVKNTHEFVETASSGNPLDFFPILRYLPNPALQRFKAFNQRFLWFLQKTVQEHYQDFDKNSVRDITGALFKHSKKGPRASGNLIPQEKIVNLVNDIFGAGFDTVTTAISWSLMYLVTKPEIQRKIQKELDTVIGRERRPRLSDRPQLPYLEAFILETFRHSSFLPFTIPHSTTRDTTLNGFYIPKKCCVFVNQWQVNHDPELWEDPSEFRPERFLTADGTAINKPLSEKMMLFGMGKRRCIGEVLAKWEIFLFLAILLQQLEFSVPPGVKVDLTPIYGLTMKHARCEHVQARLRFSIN

hERG (KCNH2) [19] = target: T1, hERG (KCNH2); assay: Inhibition of human ERG at 10 uM by patch clamp assay
[20] = Clearance in cynomolgus monkey at 1 mg/kg, iv; assay type: ADME, organism-based, Macaca fascicularis; settings: in vivo
Cytochrome P450 2C19 = Cytochrome P450 2C19 (Homo sapiens, UniProt P33261); assay: Inhibition of CYP2C19 (unknown origin); assay type: ADME
Chain of Cytochrome P450 2C19 (P33261 whole entry): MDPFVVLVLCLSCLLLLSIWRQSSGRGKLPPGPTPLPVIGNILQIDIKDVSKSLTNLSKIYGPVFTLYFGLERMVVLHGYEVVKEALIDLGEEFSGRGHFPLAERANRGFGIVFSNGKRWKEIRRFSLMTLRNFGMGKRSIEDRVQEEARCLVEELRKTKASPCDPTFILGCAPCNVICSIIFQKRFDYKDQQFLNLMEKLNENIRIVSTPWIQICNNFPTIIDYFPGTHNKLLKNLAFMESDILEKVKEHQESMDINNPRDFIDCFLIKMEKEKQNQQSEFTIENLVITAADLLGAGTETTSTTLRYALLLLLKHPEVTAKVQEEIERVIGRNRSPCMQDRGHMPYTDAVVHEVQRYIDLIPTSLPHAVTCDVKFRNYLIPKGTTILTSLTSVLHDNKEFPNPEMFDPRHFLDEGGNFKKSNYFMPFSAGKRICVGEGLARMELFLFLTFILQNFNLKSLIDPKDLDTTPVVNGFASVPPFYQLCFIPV

Rattus norvegicus [21] = assay: Anti-inflammatory activity in Lewis rat complete Freund's adjuvant-induced arthritis model of human rheumatoid arthritis assessed as reduction in hind paw swelling at 0.5 and 3 mg/kg, po QD for 21 days starting at day 0 by plethysmometry; assay type: functional, organism-based
Method in brief: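 Male Lewis rats given complete Freund's adjuvant with heat-killed Mycobacterium butyricum subcutaneously at the tail base. Dosed orally once daily for 21 days from day 0. Hind paw volume measured by water displacement plethysmometry at baseline and over three weeks; increase above baseline calculated. Compared with vehicle, p<0.05.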

[22] = Volume of distribution at steady state in dog at 1 mg/kg, iv; assay type: ADME, organism-based, Canis lupus familiaris; settings: in vivo, read-out: Vdss; method in brief: as §1

bioavailability [1]: 70%
bioavailability [2]: 87%
Ratio (Canis familiaris): 7.4
Vd [3]: 0.4 L/kg
EC50 [4]: 0.71 nM
Vd [5]: 0.5 L/kg
IC50 (Cytochrome P450 3A4): > 40 µM
clearance [6]: 1 mL/min/kg
clearance [8]: 2.6 mL/min/kg
IC50 (Cytochrome P450 2C9): > 40 µM
IC50 (Cytochrome P450 2C8): > 40 µM
Stability (Liver microsome [11]): 88%
fraction unbound [12]: 0.065
Stability (Liver microsome [13]): 100%
bioavailability [14]: 100%
EC50 [16]: 2900 nM
half-life [18]: 288 min
IC50 (Cytochrome P450 1A2): > 40 µM
clearance [20]: 14 mL/min/kg
IC50 (Cytochrome P450 2C19): > 40 µM
Vd [22]: 0.7 L/kg
SMILES: O=C(O)C1CN(Cc2ccc(-c3noc(-c4onc(-c5ccccn5)c4C(F)(F)F)n3)cc2)C1
inhibition at 30 µM (hERG (KCNH2) [7]): 34%
Ratio EC50 (CHO [9]): 3.2
Ratio EC50 (CHO [10]): 3.2
Ratio EC50 [15]: 4100
inhibition in vivo at 0.3 mg/kg (Rattus norvegicus [17]): 50%
inhibition at 10 µM (hERG (KCNH2) [19]): 13%
Activity (Rattus norvegicus [21]): Dose-dependent effect
